# What was measured:
# Thrombopoietin receptor = biological target: T1, Thrombopoietin receptor (Homo sapiens, UniProt P40238); assay: Agonist activity at human TPOR expressed
# T1 sequence (P40238 whole entry): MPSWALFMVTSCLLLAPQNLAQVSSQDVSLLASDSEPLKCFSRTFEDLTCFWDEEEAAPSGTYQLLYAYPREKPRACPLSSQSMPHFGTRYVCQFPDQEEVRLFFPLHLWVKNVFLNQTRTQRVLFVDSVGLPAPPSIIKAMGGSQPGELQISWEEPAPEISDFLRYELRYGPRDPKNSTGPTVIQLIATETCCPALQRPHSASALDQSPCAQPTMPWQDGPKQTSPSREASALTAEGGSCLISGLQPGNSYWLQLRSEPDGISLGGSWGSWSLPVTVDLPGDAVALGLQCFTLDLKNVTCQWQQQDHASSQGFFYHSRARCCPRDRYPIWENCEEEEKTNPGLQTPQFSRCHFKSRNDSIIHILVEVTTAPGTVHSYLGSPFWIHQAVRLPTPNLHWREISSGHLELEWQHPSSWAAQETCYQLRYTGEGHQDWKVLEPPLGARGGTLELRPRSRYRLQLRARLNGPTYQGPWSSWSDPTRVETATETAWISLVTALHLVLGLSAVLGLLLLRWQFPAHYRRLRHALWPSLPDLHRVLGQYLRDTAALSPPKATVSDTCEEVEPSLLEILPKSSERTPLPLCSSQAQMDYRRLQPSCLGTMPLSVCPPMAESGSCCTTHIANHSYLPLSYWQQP
# [1] = biological target: T2, Thrombopoietin receptor (Homo sapiens) (UniProt P40238); assay: Agonist activity at human TPOR expressed in mouse BaF3 cells at 150 nM
# T2 sequence (whole entry): T1 sequence (P40238 whole entry)
# [2] = biological target: T2, Thrombopoietin receptor (Homo sapiens); assay: Agonist activity at human TPOR expressed in mouse BaF3 cells at 300 nM
# [3] = AUC (0 to t) in rat at 5 mg/kg, po; format: ADME, organism-based; set-up: dose 5 mg/kg, route oral; conditions: plasma
# Summary of the method: (§1)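 Test substances given as ethanolamine salts, orally at 5 mg/kg to rats. Plasma concentration–time profiles were used to derive apparent total plasma clearance (CLz/F), half-life, AUC0–t and peak plasma concentration (Cmax). Values are reported as mean ± spread.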
# [4] = Cmax in rat at 5 mg/kg, po; format: ADME, organism-based; set-up: dose 5 mg/kg, route oral; conditions: in vivo
# Summary of the method: as §1
# [5] = Half life in rat at 5 mg/kg, po; format: ADME, organism-based; set-up: dose 5 mg/kg, route oral; conditions: in vivo
# Summary of the method: as §1
# [6] = Apparent total plasma clearance in rat at 5 mg/kg, po; format: ADME, organism-based; set-up: dose 5 mg/kg, route oral; conditions: read-out: CLt/F (converted)
# Summary of the method: as §1
EC50 (Thrombopoietin receptor),% activity vs 10 ng/ml TPO [1],% activity vs 10 ng/ml TPO [2],Structure (SMILES),further results
6 nM,,,CC1=NN(c2ccc(C)c(C)c2)C(=O)/C1=C(/C)NNC(=S)N1CCc2cc(C(=O)O)ccc21,
,14.3%,75.8%,C/C(NNC(=S)N1CCc2cc(C(=O)O)ccc21)=C1/C(=O)N(c2ccc3c(c2)CCC3)c2ccccc21,
46 nM,,,CC1=NN(c2ccc3c(c2)CCC3)C(=O)/C1=C(/C)NNC(=O)N1CCc2cc(C(=O)O)ccc21,AUC(0-t) [3]: 4460 ng·h/mL; Cmax [4]: 3550 ng/mL; half-life [5]: 1.48 h; CL/F [6]: 20.5 mL/min/kg
,47.8%,107%,C/C(NNC(=S)N1CCc2cc(C(=O)O)ccc21)=C1/C(=O)N(c2ccc(C)cc2)c2ccccc21,
42 nM,,,CC1=NN(c2ccc(C)c(C)c2)C(=O)/C1=C(/C)NNC(=O)N1CCc2cc(C(=O)O)ccc21,AUC(0-t) [3]: 923 ng·h/mL; Cmax [4]: 859 ng/mL; half-life [5]: 1.86 h; CL/F [6]: 113 mL/min/kg
64 nM,,,CC1=NN(c2ccc(C)c(C)c2)C(=O)/C1=C(/C)NNC(=S)N1CCCc2cc(C(=O)O)ccc21,
,3.2%,10.6%,C/C(NNC(=S)N1CCc2cc(C(=O)O)ccc21)=C1/C(=O)N(c2ccc3c(c2)CCC3)c2ccc(F)cc21,
,30.9%,33.4%,C/C(NNC(=S)N1CCCc2cc(C(=O)O)ccc21)=C1/C(=O)N(c2ccc(C)c(C)c2)c2ccccc21,
26 nM,,,CCNC(=O)c1ccc2c(c1)CCN2C(=S)NN/C(C)=C1\C(=O)N(c2ccc(C)c(C)c2)N=C1C,
35 nM,,,CC1=NN(c2ccc3c(c2)CCC3)C(=O)/C1=C(/C)NNC(=S)N1CCCc2cc(C(=O)O)ccc21,
,72.4%,138%,C/C(NNC(=S)N1CCc2cc(C(=O)O)ccc21)=C1/C(=O)N(c2ccc(C)c(C)c2)c2ccccc21,
,78.1%,122%,C/C(NNC(=S)N1CCc2cc(C(=O)O)ccc21)=C1/C(=O)N(c2ccc(C)cc2)c2ccc(F)cc21,
,47.3%,101%,C/C(NNC(=S)N1CCCc2cc(C(=O)O)ccc21)=C1/C(=O)N(c2ccc(C)cc2)c2ccccc21,
3 nM,,,CC1=NN(c2ccc3c(c2)CCC3)C(=O)/C1=C(/C)NNC(=S)N1CCc2cc(C(=O)O)ccc21,
22 nM,,,CNC(=O)c1ccc2c(c1)CCN2C(=S)NN/C(C)=C1\C(=O)N(c2ccc(C)c(C)c2)N=C1C,
31 nM,,,CC1=NN(c2ccc(C)c(C)c2)C(=O)/C1=C(/C)NNC(=S)N1CCc2cc(C(=O)N3CCOCC3)ccc21,

# — ChEMBL document CHEMBL1255541, “Novel indoline-1- or 3,4-dihydroquinoline-1(2H)-substituted carbothiohydrazides as TPO receptor agonists” (Bioorg Med Chem Lett, 2010)
